Where a SMILES comes first, the peptide text is derived from it. [ ]: non-standard residue; d: D form. The star is where a group is joined. Piperazinyl(4-Ph) = c1ccc(N2CCN(*)CC2)cc1; dGly(2-thienyl) = N[C@@H](C(=O)O)c1cccs1
Tests used:
[1] = Cmax in rat plasma after oral dose (50 mg/Kg); type: ADME, organism-based; design: dose 50 mg/Kg, route oral
In short: (§1)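 Rats given 50 mg/kg orally. Plasma was separated at once by centrifugation and stored at -80 °C. Proteins were precipitated with acetonitrile and drug measured by HPLC to give Cmax, AUC and t1/2.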

Endothelin-1 receptor [2] = molecular target: T1, Endothelin-1 receptor (Homo sapiens, UniProt P25101); test: Displacement of [125I]ET-1 from Endothelin A receptor
T1 sequence (P25101 whole entry): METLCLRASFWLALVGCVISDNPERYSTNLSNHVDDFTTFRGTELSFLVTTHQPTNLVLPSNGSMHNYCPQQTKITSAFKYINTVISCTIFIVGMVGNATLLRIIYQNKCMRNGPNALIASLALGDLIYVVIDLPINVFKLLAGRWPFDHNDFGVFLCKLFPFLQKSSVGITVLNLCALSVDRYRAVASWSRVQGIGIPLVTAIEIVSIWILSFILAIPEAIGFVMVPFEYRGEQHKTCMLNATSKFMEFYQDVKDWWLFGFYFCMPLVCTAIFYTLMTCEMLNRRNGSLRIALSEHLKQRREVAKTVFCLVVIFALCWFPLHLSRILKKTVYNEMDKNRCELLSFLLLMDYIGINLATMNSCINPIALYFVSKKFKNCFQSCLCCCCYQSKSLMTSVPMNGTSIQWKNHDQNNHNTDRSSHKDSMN

[3] = molecular target: Endothelin-1 receptor (Homo sapiens) (UniProt P25101); test: Selectivity towards endothelin A receptor in human.
[4] = molecular target: T2, Endothelin-1 receptor (Rattus norvegicus) (UniProt P26684); test: Selectivity towards endothelin A receptor in rat.
T2 sequence (whole entry): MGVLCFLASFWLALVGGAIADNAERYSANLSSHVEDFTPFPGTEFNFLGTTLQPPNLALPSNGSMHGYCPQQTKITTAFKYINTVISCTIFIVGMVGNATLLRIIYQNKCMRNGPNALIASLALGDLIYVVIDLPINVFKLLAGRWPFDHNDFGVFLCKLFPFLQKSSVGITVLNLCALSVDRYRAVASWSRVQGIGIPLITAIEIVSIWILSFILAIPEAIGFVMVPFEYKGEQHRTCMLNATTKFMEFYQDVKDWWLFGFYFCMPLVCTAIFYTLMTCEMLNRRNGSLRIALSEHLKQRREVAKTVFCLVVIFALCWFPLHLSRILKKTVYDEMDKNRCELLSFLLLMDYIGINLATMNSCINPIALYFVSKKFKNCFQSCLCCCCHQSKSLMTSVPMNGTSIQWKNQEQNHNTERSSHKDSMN

[5] = Half life period was determined; type: ADME, organism-based; conditions: rat, in vivo; in short: as §1
[6] = Compound was evaluated for area under the curve expressed as (h*ug/ml); type: ADME, organism-based; design: concentration or dose not given beside the values; conditions: rat, in vivo; in short: as §1
[7] = molecular target: Endothelin receptor (Rattus norvegicus) (UniProt P26684+P21451); test: Selectivity for endothelin A receptor over endothelin receptor B; type: protein assay
Sequence of Endothelin receptor (Rattus norvegicus) (P21451 whole entry, looked up, one chain of several): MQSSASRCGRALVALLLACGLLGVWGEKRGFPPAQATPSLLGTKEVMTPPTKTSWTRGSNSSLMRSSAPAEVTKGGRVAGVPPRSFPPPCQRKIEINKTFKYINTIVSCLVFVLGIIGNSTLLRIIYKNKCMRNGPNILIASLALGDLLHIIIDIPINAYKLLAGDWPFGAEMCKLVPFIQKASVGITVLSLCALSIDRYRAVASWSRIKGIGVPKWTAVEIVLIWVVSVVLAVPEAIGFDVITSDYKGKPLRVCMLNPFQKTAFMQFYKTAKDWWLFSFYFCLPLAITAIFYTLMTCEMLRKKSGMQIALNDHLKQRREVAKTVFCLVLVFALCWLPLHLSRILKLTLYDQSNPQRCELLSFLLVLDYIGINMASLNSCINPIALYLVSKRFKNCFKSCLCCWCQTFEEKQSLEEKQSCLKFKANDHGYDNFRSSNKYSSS

Endothelin-1 receptor [8] = molecular target: T3, Endothelin-1 receptor (Rattus norvegicus, UniProt P26684); test: Binding affinity towards Endothelin A receptor
T3 sequence (P26684 whole entry): T2 sequence (whole entry)

Rattus norvegicus = test: Compound was evaluated for oral dose to effect 50% inhibition of mean pulmonary arterial pressure (MPAP; type: functional, Artery
In short: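 Acute hypoxia-induced pulmonary hypertension model in rats. Compound given orally; the oral dose giving 50% inhibition of the increase in mean pulmonary arterial pressure is reported.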

[9] = Compound was evaluated for oral bioavailability in rats; conditions: rat, in vivo
[10] = Maximal plasma concentration in rat after oral administration at 50 mg/kg; type: ADME, organism-based; design: dose 50 mg/kg, route oral; in short: as §1
[11] = Half life period was evaluated in rat; 0.5-1.0; type: ADME, organism-based; conditions: in vivo

Cc1cc(C)c(S(N)(=O)=O)c(C)c1NC(=O)c1sccc1S(=O)(=O)Nc1onc(C)c1Cl
Cmax [1]: 2900 ng/mL

Cc1cc(C)c(NC(=O)c2sccc2S(=O)(=O)Nc2onc(C)c2Cl)c(C(=O)O)c1
IC50 (Endothelin-1 receptor [2]): 2.62 nM | Selectivity [3]: 600

Cc1cc(C)c(NC(=O)c2sccc2S(=O)(=O)Nc2onc(C)c2Cl)c(C(=O)C(C)C)c1
IC50 (Endothelin-1 receptor [2]): 0.11 nM | Cmax [1]: 59200 ng/mL | Selectivity [4]: 144000

Cc1cc(C)c(NC(=O)c2sccc2S(=O)(=O)Nc2onc(C)c2Cl)c(C(=O)N(C)C)c1
IC50 (Endothelin-1 receptor [2]): 0.07 nM | Selectivity [3]: 12300 | half-life [5]: 1.19 h | Cmax [1]: 10900 ng/mL | AUC [6]: 27.2 µg·h/mL

CCCc1c(O)c(C(C)=O)cc(C(C)=O)c1NC(=O)c1sccc1S(=O)(=O)Nc1onc(C)c1Cl
IC50 (Endothelin-1 receptor [2]): 12.4 nM | Selectivity [4]: 1000

CC(=O)OCc1c(C)cc(C)c(NC(=O)c2sccc2S(=O)(=O)Nc2onc(C)c2Cl)c1C
Cmax [1]: 3800 ng/mL

Cc1cc(C)c(NC(=O)c2sccc2S(=O)(=O)Nc2onc(C)c2Cl)c(-c2ncco2)c1
IC50 (Endothelin-1 receptor [2]): 0.08 nM | Selectivity [3]: 119000 | half-life [5]: 5.3 h | Cmax [1]: 66000 ng/mL | AUC [6]: 362 µg·h/mL

C/C(=N\O)c1cc(C)cc(C)c1NC(=O)c1sccc1S(=O)(=O)Nc1onc(C)c1Cl
IC50 (Endothelin-1 receptor [2]): 0.02 nM | Selectivity [3]: 24500 | half-life [5]: 5.2 h | Cmax [1]: 6920 ng/mL | AUC [6]: 39.5 µg·h/mL

Cc1cc(C)c(NC(=O)c2sccc2S(=O)(=O)Nc2onc(C)c2Cl)c(S(=O)(=O)C(C)C)c1
IC50 (Endothelin-1 receptor [2]): 0.05 nM | Selectivity [3]: 8800

Cc1cc(C)c(NC(=O)c2sccc2S(=O)(=O)Nc2onc(C)c2Cl)c(C(=O)C2CCCCC2)c1
IC50 (Endothelin-1 receptor [2]): 1.37 nM | Selectivity [3]: 13000

Cc1cc(C)c(NC(=O)c2sccc2S(=O)(=O)Nc2onc(C)c2Cl)c(C)c1C#N
Cmax [1]: 17300 ng/mL

CCC(=O)c1cc(C)cc(C)c1NC(=O)c1sccc1S(=O)(=O)Nc1onc(C)c1Cl
IC50 (Endothelin-1 receptor [2]): 0.06 nM | Selectivity [3]: 214000

Cc1cc(C)c(NC(=O)c2sccc2S(=O)(=O)Nc2onc(C)c2Cl)c(C(=O)CS(C)(=O)=O)c1
IC50 (Endothelin-1 receptor [2]): 0.1 nM | Selectivity [3]: 66500 | ED50 (Rattus norvegicus): > 5 mg/kg | half-life [5]: 12.2 h | Cmax [1]: 37300 ng/mL | AUC [6]: 636 µg·h/mL | bioavailability [9]: 16%

Cc1cc(C)c(N(C)C)c(C)c1NC(=O)c1sccc1S(=O)(=O)Nc1onc(C)c1Cl
Cmax [1]: 3200 ng/mL

Cc1cc(C)c(NC(=O)c2sccc2S(=O)(=O)Nc2onc(C)c2Cl)c(S(C)(=O)=O)c1
Cmax [10]: 10300 ng/mL | IC50 (Endothelin-1 receptor [2]): 0.03 nM | Selectivity [3]: 325000 | half-life [5]: 1.7 h | AUC [6]: 28.2 µg·h/mL

CCC(=O)c1c(C)c(C)cc(C)c1NC(=O)c1sccc1S(=O)(=O)Nc1onc(C)c1Cl
IC50 (Endothelin-1 receptor [2]): 0.03 nM | Selectivity [3]: 216000 | half-life [5]: 1.47 h | Cmax [1]: 13000 ng/mL | AUC [6]: 24.3 µg·h/mL

Cc1cc(C)c(NC(=O)c2sccc2S(=O)(=O)Nc2onc(C)c2Cl)c(C(=O)C2CC2)c1
IC50 (Endothelin-1 receptor [2]): 0.03 nM | Selectivity [3]: 331000 | half-life [5]: 5.4 h | Cmax [1]: 53400 ng/mL | AUC [6]: 365 µg·h/mL

Cc1cc(C)c(NC(=O)c2sccc2S(=O)(=O)Nc2onc(C)c2Cl)c(C)c1CO
Cmax [1]: 2400 ng/mL

CC(C)C[C@@H]1NC(=O)[C@@H](C(C)C)NC(=O)[C@@H]2CCCN2C(=O)[C@@H](CC(=O)O)NC(=O)[C@@H](Cc2c[nH]c3ccccc23)NC1=O [BQ-123] (cyclo(L[dW][dD]P[dV]))
IC50 (Endothelin-1 receptor [2]): 22 nM | Selectivity [7]: 818

CCCCc1ccc2c(n1)[C@@H](c1ccc(OC)cc1C[C@H](C)C(=O)O)[C@H](C(=O)O)[C@H]2c1ccc2c(c1)OCO2
Selectivity [7]: 3 | Ki (Endothelin-1 receptor [8]): 0.034 nM | bioavailability [9]: 40%

COc1cc(OC)nc(O[C@H](C(=O)O)C(OC)(c2ccccc2)c2ccccc2)n1
Selectivity [7]: 60 | Ki (Endothelin-1 receptor [8]): 6 nM

Cc1cc(C)c(NC(=O)c2sccc2S(=O)(=O)Nc2onc(C)c2Cl)c(-c2ccccc2)c1
IC50 (Endothelin-1 receptor [2]): 1.47 nM | Selectivity [3]: 1900

Cc1cc(C)c(OC2CC2)c(C)c1NC(=O)c1sccc1S(=O)(=O)Nc1onc(C)c1Cl
Cmax [1]: 6100 ng/mL

CC(=O)c1c(C)c(C)cc(C)c1NC(=O)c1sccc1S(=O)(=O)Nc1onc(C)c1Cl
IC50 (Endothelin-1 receptor [2]): 0.02 nM | Selectivity [3]: 1.18e+06 | half-life [5]: 1.68 h | Cmax [1]: 10800 ng/mL | AUC [6]: 53.8 µg·h/mL

Cc1cc(-c2ncco2)cc(C)c1NC(=O)c1sccc1S(=O)(=O)Nc1onc(C)c1Cl
IC50 (Endothelin-1 receptor [2]): 1.27 nM | Selectivity [3]: 1900

CO/N=C(\C)c1cc(C)cc(C)c1NC(=O)c1sccc1S(=O)(=O)Nc1onc(C)c1Cl
IC50 (Endothelin-1 receptor [2]): 0.04 nM | Selectivity [3]: 56000 | half-life [5]: 1.2 h | Cmax [1]: 13800 ng/mL | AUC [6]: 33.5 µg·h/mL

CCCS(=O)(=O)c1cc(C)cc(C)c1NC(=O)c1sccc1S(=O)(=O)Nc1onc(C)c1Cl
IC50 (Endothelin-1 receptor [2]): 0.06 nM | Selectivity [3]: 6100 | half-life [5]: 1.3 h | Cmax [1]: 2900 ng/mL | AUC [6]: 5.9 µg·h/mL

Cc1cc(C)c(NS(C)(=O)=O)c(C)c1NC(=O)c1sccc1S(=O)(=O)Nc1onc(C)c1Cl
Cmax [1]: 2800 ng/mL

COc1c(C)cc(C)c(NC(=O)c2sccc2S(=O)(=O)Nc2onc(C)c2Cl)c1C
Cmax [1]: 4000 ng/mL

CC(C)C[C@@H]1NC(=O)[C@@H](c2cccs2)NC(=O)[C@H](CC(=O)[O-])NC(=O)[C@H](CC(=O)N2CCN(c3ccccc3)CC2)NC(=O)[C@@H](CC(=O)[O-])NC(=O)[C@@H](Cc2c[nH]c3ccccc23)NC1=O.[Na+].[Na+] (cyclo(D(Piperazinyl(4-Ph))D[dGly(2-thienyl)]L[dW][dD]))
half-life [11]: 1 h | Selectivity [7]: 540

CC(=O)c1cc(C)cc(C)c1NC(=O)c1sc(C)cc1S(=O)(=O)Nc1onc(C)c1Cl
IC50 (Endothelin-1 receptor [2]): 0.21 nM | Selectivity [3]: 4500 | half-life [5]: 2.7 h | Cmax [1]: 68900 ng/mL | AUC [6]: 327 µg·h/mL | bioavailability [9]: 49%

Cc1cc(C)c(NC(=O)c2sccc2S(=O)(=O)Nc2onc(C)c2Cl)c(C(=O)c2ccccc2)c1
IC50 (Endothelin-1 receptor [2]): 0.39 nM | Selectivity [3]: 46000 | half-life [5]: 3.95 h | Cmax [1]: 33400 ng/mL | AUC [6]: 141 µg·h/mL

Cc1cc(C)c(NC(=O)c2sccc2S(=O)(=O)Nc2onc(C)c2Cl)c(Cl)c1
IC50 (Endothelin-1 receptor [2]): 0.09 nM | Selectivity [3]: 166000 | half-life [5]: 2.6 h | Cmax [1]: 47500 ng/mL | AUC [6]: 172 µg·h/mL

Cc1cc(C)c(NC(=O)c2sccc2S(=O)(=O)Nc2onc(C)c2Cl)c(C)c1
IC50 (Endothelin-1 receptor [2]): 0.15 nM | Selectivity [3]: 7000

Cc1cc(C)c(NC(=O)c2sccc2S(=O)(=O)Nc2onc(C)c2Cl)c(C#N)c1C
IC50 (Endothelin-1 receptor [2]): 0.05 nM | Selectivity [3]: 608000 | half-life [5]: 5.11 h | Cmax [1]: 45700 ng/mL | AUC [6]: 373 µg·h/mL

CCCCN(CCCC)C(=O)CN1C[C@H](c2ccc3c(c2)OCO3)[C@@H](C(=O)O)[C@@H]1c1ccc(OC)cc1
bioavailability [9]: 60%

Cc1cc(C)c(NC(=O)c2sccc2S(=O)(=O)Nc2onc(C)c2C)c(C#N)c1C
IC50 (Endothelin-1 receptor [2]): 0.08 nM | Selectivity [3]: 328000 | half-life [5]: 5.3 h | Cmax [1]: 85800 ng/mL | AUC [6]: 667 µg·h/mL

Cc1cc(C)c(NC(=O)c2sccc2S(=O)(=O)Nc2onc(C)c2Cl)c(C(=O)N(C)CC(C)(C)C)c1
IC50 (Endothelin-1 receptor [2]): 0.68 nM | Selectivity [3]: 15900
